The source made the active and inactive calls. The calls are words filed in the database; no cut-off is given here.

The term Cmax denotes the highest concentration seen after dosing. For orientation: IC50 means the midpoint of a concentration-inhibition curve. The Kd is the equilibrium constant for the complex coming apart. High values mean a looser complex, low ones a tighter complex.

Series [1] in a line: Cmax in Sprague-Dawley rat at 10 mg/kg, po measured up to 24 hrs by LC-MS/MS analysis. The class given is ADME, organism-based. Also noted: route oral, dose 10 mg/kg, time <=24. Particulars: in vivo. The method in brief: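 Male SD rats given a single oral dose of 10 mg/kg in DMSO/0.5% HPMC (5/95, v/v). Blood was drawn at 0.25, 0.5, 1, 2, 4, 8 and 24 h, and plasma was analysed by LC-MS/MS on a BEH phenyl column with a formic acid water/acetonitrile mobile phase.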

Series [2] in a line: Toxicity in mouse xenografted with human MDA-MB-231-4175 cells assessed as body weight loss at 5 to 15 mg/kg, […] once daily for 20 days. The series is classed as organism-based. The following applies: in vivo, iv, dose 5-15 mg/kg, time 20 day. In outline:
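Female NOD-SCID mice aged 4–5 weeks, given 2×10^6–3×10^6 MDA-MB-231-4175 cells subcutaneously in the flank. At about 100 mm³ tumour volume, randomised n=6/group to vehicle (PBS with 15% Cremophor EL) or 5 or 15 mg/kg intraperitoneally daily for 20 days. Body weight tracked during treatment.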
A general note: In xenograft studies the graft and the host belong to different species.

For series [3], the target named is T1, Signal transducer and activator of transcription 3 (Homo sapiens, UniProt P40763). The experiment in a line: Inhibition of STAT3 dependent transcriptional activity (unknown origin) expressed in HEK293T cells at 1 to 3 uM after 24 hrs by Dual-luciferase reporter gene assay. The class given is cell-based. The following applies: dose 1-3 µM. In outline:
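HEK-293T cells (2.5×10^4/well) co-transfected with pGL3-STAT3 (seven STAT3 binding-site copies; 50 ng), STAT3C (50 ng) and TK-Renilla (40 ng). After 24 h, treated with vehicle or compound for 24 h. Dual firefly/Renilla luciferase read on a luminometer.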

Series [4] relates to MDA231-LM2-4175. The experiment in a line: Antitumor activity against human MDA231-LM2-4175 cells xenografted in mouse assessed as reduction in pY705-STAT3 expression at 5 to 15 mg/kg, iv administered once daily for 20 days by Western blotting analysis. The series is classed as functional, organism-based. Particulars: dose 5-15 mg/kg, time 20.0 day.
For series [5], the system named is MDA231-LM2-4175. Kind of series: Induction of apoptosis in human MDA231-LM2-4175 cells assessed as increase in caspase-7 cleavage at 1 uM after 48 hrs by Western blot analysis. The series is classed as functional, cell-based. In outline: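 Breast cancer cells given vehicle (0.1% DMSO) or compound, then lysed in RIPA buffer with PMSF and phosphatase inhibitors. BCA-quantified lysate (20–50 µg) run on 8 or 12% SDS-PAGE and transferred to PVDF. Blocked in 5% BSA, probed overnight at 4 °C for PARP and cleaved caspase-7, HRP secondary, ECL detection. β-actin as loading control.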
On the technique in general: In western blotting, separated proteins are transferred to a membrane and probed.

Series [6] is described as follows: Induction of apoptosis in human MDA231-LM2-4175 cells assessed as early apoptotic cells at 3 uM after 48 hrs by Annexin-V-FITC/propidium iodide staining based flow cytometric analysis (reference value: 2.49%). The class given is functional. On the technique in general: A flow cytometer gives signals particle by particle.
Series [7] concerns MCF7. Kind of series: Antiproliferative activity against human MCF7 cells assessed as reduction in cell viability after 72 hrs by CCK8 assay. The series is classed as functional, cell-based. The following applies: MCF7, 72 h. In outline: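 Cells seeded at 1000–8000 per well were grown overnight, then exposed to 0.1–100 μM compound or 0.1% DMSO vehicle for 72 h. CCK-8 was added for 0.5–4 h at 37 °C and absorbance read at 480 nm. Viability = (OD compound − blank)/(OD vehicle − blank) × 100, with medium as blank. IC50 fitted from three independent experiments.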

Series [8] addresses T2, Signal transducer and activator of transcription 5A (Homo sapiens) (UniProt P42229).
T2 sequence (whole entry): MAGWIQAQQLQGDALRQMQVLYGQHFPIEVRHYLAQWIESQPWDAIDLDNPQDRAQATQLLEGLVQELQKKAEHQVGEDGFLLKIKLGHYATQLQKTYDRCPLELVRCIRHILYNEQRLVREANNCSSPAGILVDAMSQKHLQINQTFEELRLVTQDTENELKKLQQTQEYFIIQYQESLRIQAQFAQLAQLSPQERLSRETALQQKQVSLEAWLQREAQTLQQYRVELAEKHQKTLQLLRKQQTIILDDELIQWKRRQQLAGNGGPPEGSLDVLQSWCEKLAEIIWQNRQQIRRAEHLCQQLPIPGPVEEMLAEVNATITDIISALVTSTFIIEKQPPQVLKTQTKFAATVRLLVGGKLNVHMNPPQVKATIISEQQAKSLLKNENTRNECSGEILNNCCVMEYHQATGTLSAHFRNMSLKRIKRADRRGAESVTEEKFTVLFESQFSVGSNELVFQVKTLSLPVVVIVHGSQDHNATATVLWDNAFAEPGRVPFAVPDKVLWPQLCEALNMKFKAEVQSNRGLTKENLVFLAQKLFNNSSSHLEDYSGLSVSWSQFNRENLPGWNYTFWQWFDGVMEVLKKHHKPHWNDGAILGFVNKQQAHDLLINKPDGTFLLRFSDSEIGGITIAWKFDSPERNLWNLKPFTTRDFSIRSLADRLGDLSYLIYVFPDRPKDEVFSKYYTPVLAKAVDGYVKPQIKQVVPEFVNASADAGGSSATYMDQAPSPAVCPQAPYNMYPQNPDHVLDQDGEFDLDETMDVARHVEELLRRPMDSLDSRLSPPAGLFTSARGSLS
Kind of series: Inhibition of STAT5 phosphorylation at Y694 residue in human MDA-MB-231 cells at 0.3 to 3 uM after 3 hrs by Western blotting analysis. The class given is cell-based. The following applies: dose 0.3-3 µM.

Series [9] deals with MDA-MB-231. The experiment in a line: Induction of apoptosis in human MDA-MB-231 cells assessed as early apoptotic cells at 1 uM after 48 hrs by Annexin-V-FITC/propidium iodide staining based flow cytometric analysis (reference value: 2.98%). The series is classed as functional.
Series [10] concerns the target T2, Signal transducer and activator of transcription 5A (Homo sapiens). Kind of series: Inhibition of STAT5 DNA binding in human MDA-MB-468 cells at 3 uM after 3 hrs by EMSA analysis. The class given is cell-based. In outline:
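Cells exposed to vehicle or compound for 3 h. Nuclear extracts prepared and BCA-quantified. Nuclear protein (8–10 µg) incubated with biotinylated STAT3 or STAT5 probe, resolved on 6% native polyacrylamide gel, transferred to nylon membrane and detected with a gel-shift kit.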

Series [11] concerns the target T1, Signal transducer and activator of transcription 3. The experiment in a line: Binding affinity to STAT3 (unknown origin) […].
The test system of series [12] is MDA-MB-468. Kind of series: Effect on total STAT3 level in human MDA-MB-468 cells at 0.3 to 3 uM measured after 3 hrs by Western blot analysis. The following applies: dose 0.3-3 µM. The class given is functional, cell-based. In outline: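 Breast cancer cells were treated with vehicle (0.1% DMSO) or compound, then lysed in RIPA with PMSF and phosphatase inhibitors. 20–50 μg protein was run on 8 or 12% SDS-PAGE, blotted to PVDF, blocked in 5% BSA, probed with primary antibodies overnight at 4 °C, then HRP secondaries, with ECL detection.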

For series [13], the target named is T1, Signal transducer and activator of transcription 3. The experiment in a line: Inhibition of STAT3 in human MDA-MB-231 cells assessed as downregulation of Bcl-xL expression at 0.3 to 3 uM after 24 hrs by western blot analysis. The following applies: dose 0.3-3 µM. The series is classed as cell-based. The method in brief: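 TNBC cells given vehicle (0.1% DMSO) or graded compound levels for 24 h, lysed in RIPA with PMSF and phosphatase inhibitors. BCA-quantified lysate (20–50 µg) run on SDS-PAGE, transferred to PVDF, blocked in 5% BSA. Probed overnight at 4 °C for Bcl-xL, Mcl-1 and c-Myc, with β-actin. HRP secondary, ECL detection. Three independent experiments.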

T1 sequence (P40763 whole entry): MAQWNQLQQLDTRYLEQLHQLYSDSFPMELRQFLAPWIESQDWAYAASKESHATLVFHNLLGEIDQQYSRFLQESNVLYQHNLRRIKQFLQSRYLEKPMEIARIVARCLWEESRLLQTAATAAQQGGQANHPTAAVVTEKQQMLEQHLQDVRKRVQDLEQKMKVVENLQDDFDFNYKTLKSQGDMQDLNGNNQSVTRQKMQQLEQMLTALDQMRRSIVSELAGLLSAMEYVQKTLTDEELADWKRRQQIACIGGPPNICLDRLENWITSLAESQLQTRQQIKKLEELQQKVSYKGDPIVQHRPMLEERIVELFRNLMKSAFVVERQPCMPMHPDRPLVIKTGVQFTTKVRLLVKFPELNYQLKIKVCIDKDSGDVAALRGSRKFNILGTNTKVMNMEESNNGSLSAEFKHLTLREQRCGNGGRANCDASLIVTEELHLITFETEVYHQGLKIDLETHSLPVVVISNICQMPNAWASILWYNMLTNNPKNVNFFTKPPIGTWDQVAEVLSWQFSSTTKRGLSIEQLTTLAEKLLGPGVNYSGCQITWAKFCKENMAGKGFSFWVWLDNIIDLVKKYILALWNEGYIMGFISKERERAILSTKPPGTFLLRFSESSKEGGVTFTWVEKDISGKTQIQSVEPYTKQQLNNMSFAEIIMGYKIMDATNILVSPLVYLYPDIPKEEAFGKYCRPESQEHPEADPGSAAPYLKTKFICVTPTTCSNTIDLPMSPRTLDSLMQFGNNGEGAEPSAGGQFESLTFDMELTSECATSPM

In series [1], `O=C(Cc1c(-c2ccccc2)nc2ccccn12)Nc1ccc2c(c1)S(=O)(=O)C=C2` returned a Cmax of 23.8 ng/mL. Moreover, the Activity entry was “Non-Toxic” in series [2], 9.5% in series [6] and 7.38% in [9]. Moreover, the inhibition result in [3] and in series [13] was “Active” each time. For the same compound, the result in [4] and in series [5] was Active. Also, in [7], the IC50 came to 7.22 µM. For the same compound, the inhibition result in [8] and in [10] was “inactive” throughout. In [11], this compound displayed a Kd of 0.432 µM. Also, in [12], the outcome was inactive.

The values above are taken from ChEMBL document CHEMBL4825680, “Structure-based discovery of potent and selective small-molecule inhibitors targeting signal transducer and activator of transcription 3 (STAT3)” (Eur J Med Chem, 2021).
